According to ChEMBL document CHEMBL4373718, “Germacrane Sesquiterpenoids as a New Type of Anticardiac Fibrosis Agent Targeting Transforming Growth Factor β Type I Receptor” (J Med Chem, 2019):
Calls of active or inactive are those of the source. The rule behind the calls is not given here.

Assays:
[1] = biological target: T1, TGF-beta receptor type-1 (Rattus norvegicus) (UniProt P80204); assay: Inhibition of TGFbeta1 receptor in TGFbeta1-stimulated Sprague-Dawley rat cardiac fibroblasts assessed as reduction in fibronectin expression at 50 uM measured after 12 hrs by Western blot analysis
T1 sequence (whole entry): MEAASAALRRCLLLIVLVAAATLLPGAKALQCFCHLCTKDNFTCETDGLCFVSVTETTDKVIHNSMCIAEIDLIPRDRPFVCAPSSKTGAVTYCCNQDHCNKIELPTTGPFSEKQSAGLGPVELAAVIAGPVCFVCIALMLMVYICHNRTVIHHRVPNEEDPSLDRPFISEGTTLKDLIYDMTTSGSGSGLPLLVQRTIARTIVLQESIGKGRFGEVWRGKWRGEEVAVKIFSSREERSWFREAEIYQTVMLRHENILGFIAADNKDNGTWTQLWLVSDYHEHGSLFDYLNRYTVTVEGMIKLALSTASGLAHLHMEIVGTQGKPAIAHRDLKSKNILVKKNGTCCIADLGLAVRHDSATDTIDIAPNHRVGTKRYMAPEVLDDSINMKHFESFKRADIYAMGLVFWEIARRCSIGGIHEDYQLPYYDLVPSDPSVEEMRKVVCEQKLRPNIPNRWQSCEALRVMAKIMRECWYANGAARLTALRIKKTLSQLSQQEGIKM
Method in brief: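 Screen in primary rat cardiac fibroblasts: compounds at 50 µM or 10 µM given with 10 ng/mL TGFβ1 for 12 h. FN measured by Western blot with GAPDH loading control and densitometry. N=3 independent experiments.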

[2] = Cytotoxicity against Sprague-Dawley rat cardiac fibroblasts assessed as reduction in cell viability at 25 uM measured after 48 hrs by MTT assay
Method in brief: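 Primary adult male SD rat cardiac fibroblasts at passages 2–4, 5000 cells per well. Treated for 48 h, then MTT (5 mg/mL) for 4 h. Formazan dissolved in DMSO and absorbance read at 570 nm. Triplicate wells, three independent experiments.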

[3] = biological target: T1, TGF-beta receptor type-1 (Rattus norvegicus); assay: Inhibition of TGFbeta1 receptor in TGFbeta1-stimulated Sprague-Dawley rat cardiac fibroblasts assessed as reduction in collagen 1 mRNA expression at 2.5 to 10 uM measured after 12 hrs by qRT-PCR analysis
Method in brief: (§1)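 Primary rat cardiac fibroblasts (3×10^5 per well) treated with compound plus 10 ng/mL TGFβ1 for 12 h. Total RNA extracted and target transcripts measured by SYBR Green qRT-PCR, normalized to GAPDH.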

[4] = biological target: T1, TGF-beta receptor type-1 (Rattus norvegicus); assay: Inhibition of TGFbeta1 receptor in TGFbeta1-stimulated Sprague-Dawley rat cardiac fibroblasts assessed as reduction in collagen 3 mRNA expression at 2.5 to 10 uM measured after 12 hrs by qRT-PCR analysis; method in brief: as §1
[5] = Effect on total Smad2 expression in TGFbeta1-stimulated Sprague-Dawley rat cardiac fibroblasts at 10 uM measured after 5 to 30 mins by Western blot analysis; type: ADME
[6] = biological target: T1, TGF-beta receptor type-1 (Rattus norvegicus); assay: Inhibition of TGFbeta1 receptor in TGFbeta1-stimulated Sprague-Dawley rat cardiac fibroblasts assessed as reduction in Smad3 phosphorylation at 10 uM measured after 5 to 30 mins by Western blot analysis
[7] = biological target: T1, TGF-beta receptor type-1 (Rattus norvegicus); assay: Inhibition of TGFbeta1 receptor in TGFbeta1-stimulated Sprague-Dawley rat cardiac fibroblasts assessed as reduction in Smad2 phosphorylation at 10 uM measured after 5 to 30 mins by Western blot analysis
[8] = biological target: TGF-beta receptor type-2 (Homo sapiens) (UniProt P37173); assay: Inhibition of recombinant human N-terminal GST-tagged TGFbeta2 receptor (190 to end residues) expressed in baculovirus infected Sf9 insect cells up to 100 uM using MBP as substrate measured after 2 hrs by ADP-Glo assay
Chain of TGF-beta receptor type-2 (Homo sapiens) (P37173 whole entry): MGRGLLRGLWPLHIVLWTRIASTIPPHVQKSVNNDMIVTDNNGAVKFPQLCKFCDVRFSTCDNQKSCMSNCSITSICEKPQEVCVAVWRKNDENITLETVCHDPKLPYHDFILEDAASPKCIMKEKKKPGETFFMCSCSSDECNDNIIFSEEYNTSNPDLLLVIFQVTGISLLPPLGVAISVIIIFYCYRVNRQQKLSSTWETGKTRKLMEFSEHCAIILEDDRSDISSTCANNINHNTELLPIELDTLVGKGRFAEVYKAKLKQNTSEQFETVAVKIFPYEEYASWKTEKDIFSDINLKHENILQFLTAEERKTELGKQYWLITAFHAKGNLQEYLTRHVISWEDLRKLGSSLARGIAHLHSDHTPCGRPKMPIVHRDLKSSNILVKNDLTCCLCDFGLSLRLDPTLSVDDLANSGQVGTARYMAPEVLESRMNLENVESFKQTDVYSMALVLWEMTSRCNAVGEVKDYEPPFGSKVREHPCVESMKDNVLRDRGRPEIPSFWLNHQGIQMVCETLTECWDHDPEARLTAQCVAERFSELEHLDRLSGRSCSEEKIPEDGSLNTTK
Method in brief: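 Recombinant human TβRII produced in Sf9 cells. Compound serially diluted from DMSO and incubated with enzyme, 50 µM ATP and 0.1 g/L MBP for 2 h at room temperature. Kinase activity read as ADP generated.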

Rattus norvegicus [9] = assay: Antifibrotic activity in abdominal aortic constriction Sprague-Dawley rat model of cardiac fibrosis assessed as decrease in heart fibronectin level at 5 mg/kg, ip administered once daily for 4 weeks measured post-last dose by immunohistochemical analysis relative to control; type: functional; set-up: scale not given: the % may be the effect or the level left
Method in brief: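 Male SD rats (200–250 g) with abdominal aortic constriction (suture tied over a 21-G probe above the renal arteries), under pentobarbital 30 mg/kg ip. Dosed ip daily for 4 weeks. Vehicle was saline with 0.5% DMSO and 5% Kolliphor HS 15. Groups: sham, AAC, AAC+nifedipine 10 mg/kg, n=8 each. Formalin-fixed paraffin sections 4 µm thick; FN and α-SMA by immunohistochemistry, collagen by Masson's trichrome; stained area measured.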

Rattus norvegicus [10] = assay: Antifibrotic activity in abdominal aortic constriction Sprague-Dawley rat model of cardiac fibrosis assessed as down regulation of fibronectin expression in heart at 5 mg/kg, ip administered once daily for 4 weeks measured post-last dose by Western blot analysis; type: functional, organism-based
Method in brief: (§2)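 AAC rats dosed ip daily for 4 weeks, n=8 per group. Hearts homogenized in lysis buffer with protease and phosphatase inhibitors and spun at 12,000 rpm for 30 min at 4 °C. Nuclear and cytoplasmic fractions prepared with a kit. Protein measured by BCA; 30 µg run on 10% SDS-PAGE, transferred to PVDF and immunoblotted; bands quantified by densitometry.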

Rattus norvegicus [11] = assay: Antifibrotic activity in abdominal aortic constriction Sprague-Dawley rat model of cardiac fibrosis assessed as reduction in Smad3 phosphorylation in heart at 5 mg/kg, ip administered once daily for 4 weeks measured post-last dose by Western blot analysis; type: functional, organism-based; method in brief: as §2
Rattus norvegicus [12] = assay: Antifibrotic activity in abdominal aortic constriction Sprague-Dawley rat model of cardiac fibrosis assessed as reduction in Smad2 phosphorylation in heart at 5 mg/kg, ip administered once daily for 4 weeks measured post-last dose by immunohistochemical analysis; type: functional, organism-based
Method in brief: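 AAC rats dosed ip daily for 4 weeks, n=8 per group. Phospho-Smad2/3 stained by immunohistochemistry on 4 µm paraffin heart sections. Stained area summed over 6 fields per rat for statistics.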

Rattus norvegicus [13] = assay: Antifibrotic activity in abdominal aortic constriction Sprague-Dawley rat model of cardiac fibrosis assessed as diastolic left ventricular anterior wall thickness at 5 mg/kg, ip administered once daily for 4 weeks measured post-last dose by echocardiography (reference value: 2.48 +/- 0.42 mm); type: functional
Rattus norvegicus [14] = assay: Antifibrotic activity in abdominal aortic constriction Sprague-Dawley rat model of cardiac fibrosis assessed as systolic left ventricular internal diameter at 5 mg/kg, ip administered once daily for 4 weeks measured post-last dose by echocardiography (reference value: 3.99 +/- 0.41 mm); type: functional
Rattus norvegicus [15] = assay: Antifibrotic activity in abdominal aortic constriction Sprague-Dawley rat model of cardiac fibrosis assessed as diastolic left ventricular posterior wall thickness at 5 mg/kg, ip administered once daily for 4 weeks measured post-last dose by echocardiography (reference value: 2.33 +/- 0.31 mm); type: functional
Rattus norvegicus [16] = assay: Antifibrotic activity in abdominal aortic constriction Sprague-Dawley rat model of cardiac fibrosis assessed as ejection fraction at 5 mg/kg, ip administered once daily for 4 weeks measured post-last dose by echocardiography (reference value: 79.59 +/- 3.13%); type: functional
Rattus norvegicus [17] = assay: Antifibrotic activity in abdominal aortic constriction Sprague-Dawley rat model of cardiac fibrosis assessed as fractional shortening at 5 mg/kg, ip administered once daily for 4 weeks measured post-last dose by echocardiography (reference value: 48.17 +/- 4.69%); type: functional

C=C(C)[C@@H]1C/C=C(\C)C(=O)CCC2=C[C@@H]1OC2=O
fibronectin reduction (active/not active) [1]: Active | Activity [2]: Non-Toxic | inhibition [3]: Active | inhibition [4]: Active | Activity [5]: Non-Toxic | inhibition [6]: Active | inhibition [7]: Active | inhibition [8]: inactive | Activity (Rattus norvegicus [9]): 90.7% | Activity (Rattus norvegicus [10]): Active | Activity (Rattus norvegicus [11]): Active | Activity (Rattus norvegicus [12]): Active | Activity (Rattus norvegicus [13]): 2.11 mm | Activity (Rattus norvegicus [14]): 4.74 mm | Activity (Rattus norvegicus [15]): 2 mm | Activity (Rattus norvegicus [16]): 71.38% | Activity (Rattus norvegicus [17]): 42.54%
